Publication PMC7686626 (The Journal of International Medical Research, 2020)

Legend:
[1] = Pharmacokinetics study in rats after oral administration of HQCF extract; assay type: in vivo, rat; conditions: for AUC(0-inf) / AUC(0-t) / Cmax / Tmax / half-life: male, Sprague-Dawley, rat, plasma, po, 1526.5 mg/kg; for shape of the plasma concentration–time curve: rats, after HQCF extract administration
Procedure, shortened: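 Male Sprague–Dawley rats (200 ± 20 g), acclimatised 7 days, fasted 12 h; n = 6 given extract water solution (0.2 g·mL−1) by gavage. Blood (~250 µL) from ophthalmic vein at 0–24 h; plasma spun at 16,060 × g, 10 min, 4°C. Plasma protein-precipitated with taxol internal standard; C18 gradient HPLC–ESI-MS/MS in SRM mode. Non-compartmental analysis; mean ± SD.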

[2] = Stability of QC samples of the analytes in rat plasma; assay type: in vitro ADME; conditions: storage conditions of Table 5
Procedure, shortened: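 Rat plasma QC samples at low, middle and high levels (n = 6 each) were held 4 h at room temperature, 24 h at 4°C, three freeze/thaw cycles (−80°C to room temperature) or 45 days at −80°C. Samples were protein-precipitated with taxol internal standard and run by HPLC–MS/MS SRM. A deviation within ±15% was taken as stable.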

[3] = Short-term stability of stock solutions at room temperature; assay type: physicochemical; conditions: stock solution in methanol, room temperature for 6 hours
Procedure, shortened: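 Stock solutions (2.0 mg·mL−1 in methanol) of each analyte and the taxol internal standard were held 6 hours at room temperature and then assayed by the validated HPLC–MS/MS method. A deviation within ±15% was taken as stable.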

Row | AUC(0-inf) [1] [ng·h/mL] | AUC(0-t) [1] [ng·h/mL] | Cmax [1] [ng/mL] | Tmax [1] [h] | half-life [1] [h] | shape of the plasma concentration–time curve [1] | Degradation in rat plasma under different experimental conditions [2] | Stock solution stability, accuracy [3] [%] | SMILES
1 | 1830 ± 416 | 1680 ± 342 | 247 ± 32.3 | 1.5 ± 0.4 | 6.28 ± 2.5 | double-peak absorption phases | no significant degradation | 90.2 | COc1ccc(-c2coc3cc(O)ccc3c2=O)cc1O [CA, calycosin]
2 | – | – | – | – | – | – | – | 102.4 | CC(=O)O[C@H]1C(=O)[C@@]2(C)[C@H]([C@H](OC(=O)c3ccccc3)[C@]3(O)C[C@H](OC(=O)[C@H](O)[C@@H](NC(=O)c4ccccc4)c4ccccc4)C(C)=C1C3(C)C)[C@]1(OC(C)=O)CO[C@@H]1C[C@@H]2O [IS, Taxol, reference compound]
3 | 762 ± 281 | 410 ± 92.3 | 117 ± 31.5 | 1.2 ± 0.6 | 6.94 ± 2.8 | double-peak absorption phases | no significant degradation | 105.4 | C[C@@]12C[C@@]3(O)O[C@@H](O1)[C@]1(COC(=O)c4ccccc4)[C@H]3C[C@@]12O[C@@H]1O[C@H](CO)[C@@H](O)[C@H](O)[C@H]1O [PA, paeoniflorin]
